Laboratory results: ChEMBL document CHEMBL3259749, “Design, synthesis and evaluation of novel 2,5,6-trisubstituted benzimidazoles targeting FtsZ as antitubercular agents” (Bioorg Med Chem, 2014)
Values after ≈ are worked out from the molar mass of the structure shown. Active and inactive are the calls of the source. No cut-off for these calls is given here.

Columns and labels:
[1] = test system: Mycobacterium tuberculosis; test: Antimycobacterial activity against Mycobacterium tuberculosis H37Rv assessed as growth inhibition after 7 days incubation by Alamar Blue staining-based broth microdilution assay; type: functional; details: 168 h
Procedure, shortened: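 Mid-log Mtb H37Rv grown in 7H9 with 10% OADC and 0.05% Tween-80, added to 2-fold serial dilutions of DMSO-stocked compound at OD600 0.005. Incubated 6 days at 37 °C, then Alamar Blue added for a further 24 h at 37 °C. Colour change read by eye; MIC99 taken in triplicate.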

Vero = test: Cytotoxicity against African green monkey Vero cells […] by MTT assay; type: cell-based; details: Chlorocebus sabaeus
[2] = test system: Mycobacterium tuberculosis; test: Antimycobacterial activity against Mycobacterium tuberculosis H37Rv assessed as growth inhibition at 1 ug/ml after 7 days incubation by Alamar Blue staining-based broth microdilution assay; type: functional; details: 168 h, read-out: GI
[3] = test system: Mycobacterium tuberculosis; test: Inhibition of Mycobacterium tuberculosis FtsZ polymerization assessed as 90 degrees light scattering by fluorescence system
Procedure, shortened: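 His-tagged Mtb-FtsZ at 15 μM, Ni-resin and size-exclusion purified, preincubated with DMSO-stocked compound for up to 300 s. Buffer was 50 mM MES pH 6.5, 100 mM KCl, 5 mM MgCl2. Polymerization started with 100 μM GTP. 90° light scattering recorded at 30 °C, excitation/emission 400 nm, for up to 30 min.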

[4] = Binding affinity to Mycobacterium tuberculosis FtsZ assessed as fluorescence intensity at emission maximum 427.9 nm
Procedure, shortened: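 Fluorescence of compound held at 100 μM, titrated with His-tagged Mtb-FtsZ expressed in E. coli BL21(DE3). FtsZ was Ni-resin purified and dialysed into Tris storage buffer. Run in 50 mM MES, 100 mM KCl, 5 mM MgCl2, with no GTP. Excitation 316 nm, emission 427.9 nm. Kd obtained by fitting ΔF = (ΔFmax × L)/(Kd + L).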

[5] = test system: Mycobacterium tuberculosis; test: Inhibition of Mycobacterium tuberculosis FtsZ polymerization assessed as reduction in length, density and aggregation of polymer at 40 to 80 uM by Transmission electron microscopy in presence of 25 uM GTP
Procedure, shortened: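 Mtb-FtsZ at 5 μM, Ni-NTA purified, held 15 min on ice with ethanol-stocked compound in 50 mM MES pH 6.5, 5 mM MgCl2, 100 mM KCl. GTP added to 25 μM final, then 30 min at 37 °C. Sample diluted 2-fold, negatively stained with 1% uranyl acetate on carbon-coated grids, imaged at 80 kV at 23,000x and 49,000x.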

COc1ccc(C(=O)Nc2cc3nc(C4CCCCC4)[nH]c3cc2Oc2ccc(F)cc2)cc1
MIC [1]: 3.13 µg/mL (≈ 6.81 µM)
IC50 (Vero): 40 µM

CCCCSc1cc2[nH]c(C3CCCCC3)nc2cc1NC(=O)c1ccc(C)cc1
inhibition of growth at 1 µg/mL [2]: 53%
IC50 (Vero): > 200 µM

C=CCCC(=O)Nc1cc2nc(C3CCCCC3)[nH]c2cc1Sc1ccc(F)cc1
inhibition of growth at 1 µg/mL [2]: 41%

CCCCOC(=O)Nc1cc2nc(C3CCCCC3)[nH]c2cc1N(CC)CC
MIC [1]: 0.78 µg/mL (≈ 2.02 µM)

CCN(CC)c1cc2[nH]c(C3CCCCC3)nc2cc1NC(=O)c1ccc(OC)cc1
MIC [1]: 3.1 µg/mL (≈ 7.37 µM)

C=CCCC(=O)Nc1cc2nc(C3CCCCC3)[nH]c2cc1Sc1ccccc1
inhibition of growth at 1 µg/mL [2]: 56%

CCCOC(=O)Nc1cc2nc(C3CCCCC3)[nH]c2cc1Sc1ccc(F)cc1
inhibition of growth at 1 µg/mL [2]: 46%

O=C(Nc1cc2nc(C3CCCCC3)[nH]c2cc1Oc1ccc(F)cc1)c1ccc(F)cc1F
inhibition of growth at 1 µg/mL [2]: 44%
MIC [1]: 12.5 µg/mL (≈ 26.9 µM)
IC50 (Vero): > 200 µM
inhibition [3]: Dose-dependent effect

CCCCOC(=O)Nc1cc2nc(C3CCCCC3)[nH]c2cc1Oc1ccc(F)cc1
MIC [1]: 0.63 µg/mL (≈ 1.48 µM)
IC50 (Vero): 60 µM
inhibition [3]: Dose-dependent effect
Kd [4]: 1.32 µM
inhibition [5]: Active

C=CCCC(=O)Nc1cc2nc(C3CCCCC3)[nH]c2cc1SCCCC
inhibition of growth at 1 µg/mL [2]: 52%

CCOc1cc2[nH]c(C3CCCCC3)nc2cc1NC(=O)c1ccc(C)cc1
inhibition of growth at 1 µg/mL [2]: 65%

CCCCSc1cc2[nH]c(C3CCCCC3)nc2cc1NC(=O)c1ccc(C(C)(C)C)cc1
inhibition of growth at 1 µg/mL [2]: 45%

O=S(=O)(Nc1cc2nc(C3CCCCC3)[nH]c2cc1Sc1ccc(F)cc1)c1ccccc1
inhibition of growth at 1 µg/mL [2]: 30%

CCCCSc1cc2[nH]c(C3CCCCC3)nc2cc1NS(=O)(=O)c1ccccc1
inhibition of growth at 1 µg/mL [2]: 42%

CC(C)(C)c1ccc(C(=O)Nc2cc3nc(C4CCCCC4)[nH]c3cc2SCc2ccccc2)cc1
inhibition of growth at 1 µg/mL [2]: 52%
MIC [1]: 12.5 µg/mL (≈ 25.1 µM)
IC50 (Vero): > 200 µM

CC(C)(C)c1ccc(C(=O)Nc2cc3nc(C4CCCCC4)[nH]c3cc2Sc2ccccc2)cc1
inhibition of growth at 1 µg/mL [2]: 42%

C=CCCC(=O)Nc1cc2nc(C3CCCCC3)[nH]c2cc1Oc1ccc(F)cc1
inhibition of growth at 1 µg/mL [2]: 54%
MIC [1]: 12.5 µg/mL (≈ 30.7 µM)
IC50 (Vero): > 200 µM

CCCCSc1cc2[nH]c(C3CCCCC3)nc2cc1NC(=O)OCCC
inhibition of growth at 1 µg/mL [2]: 38%
MIC [1]: 1.25 µg/mL (≈ 3.21 µM)
IC50 (Vero): 75 µM

CCCOC(=O)Nc1cc2nc(C3CCCCC3)[nH]c2cc1SCc1ccccc1
inhibition of growth at 1 µg/mL [2]: 28%

C=CCCC(=O)Nc1cc2nc(C3CCCCC3)[nH]c2cc1OCCCC
inhibition of growth at 1 µg/mL [2]: 28%

CCCCOC(=O)Nc1cc2nc(C3CCCCC3)[nH]c2cc1N1CCCC1
MIC [1]: 0.39 µg/mL (≈ 1.01 µM)

C=CCCC(=O)Nc1cc2nc(C3CCCCC3)[nH]c2cc1SCc1ccccc1
inhibition of growth at 1 µg/mL [2]: 64%

CCCCSc1cc2[nH]c(C3CCCCC3)nc2cc1NC(=O)CCc1ccccc1
inhibition of growth at 1 µg/mL [2]: 33%

CCCCSc1cc2[nH]c(C3CCCCC3)nc2cc1NC(=O)c1ccc(F)cc1F
inhibition of growth at 1 µg/mL [2]: 51%
MIC [1]: 1.25 µg/mL (≈ 2.82 µM)
IC50 (Vero): > 200 µM

Cc1ccc(C(=O)Nc2cc3nc(C4CCCCC4)[nH]c3cc2Sc2ccccc2)cc1
inhibition of growth at 1 µg/mL [2]: 31%
MIC [1]: 6.25 µg/mL (≈ 14.2 µM)
IC50 (Vero): 6.25 µM

O=S(=O)(Nc1cc2nc(C3CCCCC3)[nH]c2cc1SCc1ccccc1)c1ccccc1
inhibition of growth at 1 µg/mL [2]: 30%

Cc1ccc(C(=O)Nc2cc3nc(C4CCCCC4)[nH]c3cc2Oc2ccc(F)cc2)cc1
inhibition of growth at 1 µg/mL [2]: 36%
MIC [1]: 1.56 µg/mL (≈ 3.52 µM)
IC50 (Vero): 26 µM
